According to PubChem BioAssay:
A number with no mark means an inactive call. Inconclusive results are not listed. Activity calls are given as the source filed them.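 How the source made its calls, unless noted: active means growth inhibition above 25% in both replicates, a cutoff set 3 SD above the mean; inconclusive means above 25% in only one replicate; inactive means the rest.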

Tests used:
[1] = S. cerevisiae growth inhibition in permissive medium (OD615), pilot counter-assay for S. cerevisiae lifespan shortening project, permissive growth control (AID 705); conditions: OD615, 24 h, at 10 µM, stronger effect = higher value
Procedure, shortened: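 System: S. cerevisiae with engineered DeaD lifespan system. Medium: SC raffinose/galactose permissive medium. Doses: single compound dose of 10 µM, 0.25% DMSO final. Schedule: 24 h exposure, 30 °C. Measured by: OD615 turbidity read. Read-out: growth inhibition.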

[2] = S. cerevisiae growth inhibition in restrictive medium, OD615, pilot screen, restrictive growth control, yeast lifespan reduction project (AID 706;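 active means growth inhibition above a set limit, 3 SD over mean compound inhibition, in both replicates, cut at about 43% in these data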;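 further: modified DeaD lifespan yeast strain shifted to restrictive glucose medium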); conditions: OD615, 48 h, at 10 µM, stronger effect = higher value
Procedure, shortened: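 Assay system – genetically modified Saccharomyces cerevisiae, DeaD replicative lifespan assay strain · Medium – CSMM-D glucose medium · Doses – 10 µM compound, 0.25% DMSO · Times – 4 h pre-incubation, 48 h exposure at 30 °C · Signal – optical density at 615 nm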

[3] = doxorubicin toxicity protection in MRP-1 cells – H69AR cells, CellTiter-Glo, duplicate, MRP-1 activator project, pilot screen (AID 807;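 active means viability increase at or above a cutoff of the median across tested compounds plus 3 SD, cut at about 8.5% in these data, passing the limit was not always enough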;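 further: compound pretreatment 18-22 h then 72 h combined with doxorubicin; 0% = doxorubicin alone and 100% = vehicle without doxorubicin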); conditions: H69AR viability with doxorubicin, CellTiter-Glo luminescence; at 10 µM; stronger effect = higher value
[4] = viability of HCT116 without oncogenic beta-catenin – human colon tumor cells, pilot screen (AID 823;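 active means cell viability at or below a set limit in both duplicate runs, the limit being the all-compound median minus 4 SD, cut at about 23% in these data, passing the limit was not always enough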;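 further: 0% = wells killed by 20 µM Hyamine and 100% = untreated DMSO cell wells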); conditions: HCT116 beta-catenin knockout viability, CellTiter-Glo, 60 h; at 10 µM; stronger effect = lower value
[5] = RAM pathway blockade in budding yeast – dse1pr::URA3 reporter, 5-FOA selection, pilot screen (AID 869;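 active means inhibition over a set limit, the all-compound mean plus 3 SD, in both replicate runs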;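 further: 0% = DMSO wells with no growth and 100% = 10 µM 1-NA-PP1 with full growth; RAM network block rescues cells from 5-FOA so hits raise OD615 growth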); conditions: S. cerevisiae dse1pr::URA3 5-FOA growth, OD615, 2 d; at 10 µM; stronger effect = higher value; strain carries analog-sensitive mutant Cbk1 kinase
[6] = RAM signaling pathway blockade in yeast – S. cerevisiae, Pdr1DBD-CYC8 efflux-inhibited sensitized strain, primary screen (AID 1298;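 active means RAM network inhibition above 8.4% in each of two replicates, 3 SD over the compound average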;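 further: 0% = DMSO untreated cells without growth and 100% = 10 µM 1-NA-PP1 full growth; higher means more yeast growth rescued from 5-FOA killing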); conditions: S. cerevisiae cbk1-as DSE1-URA3 strain, 5-FOA growth OD615, 2 d; at 50 µM; stronger effect = higher value

SMILES | growth inhibition [1] | growth inhibition [2] | viability increase [3] [%] | viability [4] | inhibition [5] [%] | RAM network inhibition [6] [%]
CSc1nc(SCC(=O)NCc2ccco2)c2c3c(sc2n1)COC(C)(C)C3 | -11.7% | -6.08% | -8.04 | 33.9% | 2.8 | 7.62
N#Cc1c2n(cnc1=O)CCCCC2 | -15.7% | 3.32% | -1.5 | 100% | 0.835 | 3.53
Cc1ccc(S(=O)(=O)N2CCC(C(=O)N[C@@H](C)C(=O)NCC3CCCO3)CC2)cc1 (some centres undefined) | -19.6% | -9.68% | -2.65 | 97% | 2.1 | -0.73
CC(=O)c1c(C)n(-c2ccc(N(C)C)cc2)c2ccc(OCC(N)=O)cc12 | -8.79% | -6.18% | -4.87 | 84.8% | 2.3 | 6.29
CCOC(=O)C1(c2csc(N)n2)COC(=O)C1 (centres undefined) | -11.9% | 0.175% | -0.78 | 96.8% | 2.44 | 2.75
CCOCCCNC(=O)C1CCC(CNS(=O)(=O)c2ccc(F)cc2)CC1 (centres undefined) | -7.63% | 6.36% | -2.28 | 95.5% | 1.19 | 7.28
COc1ccc(N2CCN(C(=O)Cn3c(=O)[nH]c4ccsc4c3=O)CC2)cc1 | -15.3% | -12.4% | -3.44 | 99.7% | 0.99 | 3.59
Cc1ccccc1Cn1cc(S(=O)(=O)CC(=O)Nc2nccs2)c2ccccc21 | -30.2% | 6.15% | -5.34 | 70.4% | 4.8 | 8.89
O=C(CN1C(=O)c2cccc3cccc1c23)N1CCN(c2ccc(F)cc2)CC1 | -26.6% | -0.695% | -2.42 | 94.1% | 2.49 | 8.63
N#Cc1c(-c2ccccc2)cc(-c2ccco2)c(C#N)c1N | -21.9% | -10.5% | -7.79 | 38.5% | 1.86 | 8.41
CCOc1cccc2c1OC1(C)CC2NC(=O)N1c1cccc(Cl)c1 (centres undefined) | -12% | 5.29% | -1.53 | 99.2% | -0.045 | 5.25
CCCCNC(=O)C1C2C=CC3(CN(Cc4ccc(C)cc4)C(=O)C13)O2 (centres undefined) | 2.61% | -16.4% | -2.02 | 95.1% | 0.08 | 0.67
CC(C)CC(NC(=O)C1CCC(C)CC1)C(=O)Nc1ccccn1 (centres undefined) | -11.7% | 2.61% | -1.42 | 92.9% | 0.5 | 3.07
Cc1cc(Nc2nc3c(c(=O)n(C)c(=O)n3C)n2C)n(-c2ccc(Cl)cc2)n1 | 9.41% | 3.67% | -3.74 | 92.7% | 3.25 | 3.85
COc1ccccc1N1CCN(CC(=O)Nc2cc(C)nn2-c2nc(C)cc(C)n2)CC1 | -5.77% | -18.8% | -7.06 | 19.6% (active) | 1.77 | 6.51
Cc1ccc(Cl)cc1N1CCN(S(=O)(=O)c2cccc(S(=O)(=O)N3CCCC3)c2)CC1 | -4.5% | 12% | 0.04 | 83.5% | 2.14 | 6.44
Cc1c(C(=O)NCC2COc3ccccc3O2)oc2ccc(S(=O)(=O)N3CCOCC3)cc12 (centres undefined) | -22% | -8.28% | -2.13 | 42.2% | 3.01 | 6.17
Cc1ccc(C)c(S(=O)(=O)Nc2ccccc2C(=O)Nc2cc(C)on2)c1 | -32.7% | -4.75% | -3.6 | 77.3% | 2.54 | 6.23
Cc1ccc(N=C2SCCCN2C(=O)c2ccco2)cc1Cl | -10.1% | 4.65% | -5.58 | 87.6% | 0.575 | 0.78
O=C(NCc1ccc2c(c1)OCO2)C1CCN(c2ccc(S(=O)(=O)N3CCCC3)cc2)CC1 | -20.2% | -1.93% | -6.29 | 65.5% | 3.25 | 4.72

SMILES | growth inhibition [1] | growth inhibition [2] | viability increase [3] [%] | viability [4] | inhibition [5] [%] | RAM network inhibition [6] [%]
CSc1nc2c(c(=O)n1-c1ccccc1)SCC2 | -15.9% | -8.25% | -2.76 | 98.3% | 0.775 | 0.21
CCOC(=O)C1=CSC2=NS(=O)(=O)CCN12 | 3.57% | -2.12% | -2.36 | 97.7% | 2.31 | -0.32
CN(C)CCCNC(=O)CC(c1ccc(F)cc1)c1ccco1 (centres undefined) | -28.8% | 0.42% | -2.97 | 77.9% | 0.69 | 5.45
Cn1nnc2c(NCc3ccco3)nccc21 | -26% | -1.62% | -4.4 | 96.6% | 3.05 | 0.93
COc1ccccc1C(=O)Nc1nnn(C)n1 | -26.5% | 6.7% | -0.45 | 108% | 0.84 | 6.87
O=C1c2ccccc2C(=O)N1CCCC(=O)N1CCc2ccccc21 | -21.9% | 8.75% | -0.37 | 95.7% | 2.44 | 10.1
COc1cc(C2/C(=C(\O)c3cc(C)ccc3C)C(=O)C(=O)N2CCN(C)C)ccc1O (centres undefined) | -21.2% | -6.28% | -1.94 | 100% | 1.94 | 10.3
O=C1C(Cl)=C(Nc2ccccc2O)C(=O)N1c1ccccc1 | -42% | -9.91% | -6.15 | 81.7% | 2.32 | 5.61
Cc1ccc(S(=O)(=O)c2nc(-c3ccc(F)cc3)oc2SCC(N)=O)cc1 | -20.8% | 0.745% | -2.75 | 100% | 1.27 | 1.2
CN(C(=O)c1ccc(NC(=O)c2cnccn2)cc1)C1CCCCC1 | 2.12% | 7.4% | -1.47 | 99.9% | 0.62 | 6.39
Cc1ccc(CNC(=O)CCS(=O)(=O)c2cccc3nonc23)cc1 | 8.16% | -4.57% | -0.35 | 98.8% | 1.71 | 5.43
CC1(C)Cc2c(sc3nc(SCC(=O)N4CCOCC4)nc(N)c23)CO1 | -2.9% | 18.3% | -3.19 | 98.9% | 1.49 | 0.62
Cc1c(NC(=O)CCC2CCCCC2)c(=O)n(-c2ccccc2)n1C | 5.74% | 3.62% | -0.39 | 99.4% | 0.965 | 3.28
CCn1nc(CC(=O)Nc2ccc(-n3cnnn3)c(C)c2)c2ccccc2c1=O | -14.8% | -10.9% | -4.37 | 90.3% | 0.6 | 5.97
CC(C)c1nc2sc3c(SCC(=O)NCc4ccco4)ncnc3c2c2c1CCC2 | -6.53% | -1.46% | -5.63 | 91.7% | 1.31 | 5.66
COc1ccc(-c2nnc(NC(=O)c3cc(Cl)ccc3Cl)o2)cc1 | 4.57% | 4.36% | -5.58 | 35.9% | 2.53 | 8.05
Cc1ccc(Cc2cnc(N)s2)o1 | -11.3% | 10.1% | -5.06 | 75.9% | 2.06 | 5.71
OCCN1CCN(c2ncnc3c2sc2nc(N4CCOCC4)c4c(c23)CCC4)CC1 | -16.4% | -3.42% | -7.68 | 55.3% | 1.13 | 2.39
Cc1cc(C)nc(/N=c2/ssnc2Cl)c1 | 100% (active) | 89.9% (active) | -7.78 | 30.8% | 1.81 | -2.52
